From ChEMBL document CHEMBL4609978, “Synthesis and evaluation of 2'-dihalo ribonucleotide prodrugs with activity against hepatitis C virus” (Bioorg Med Chem, 2020)

Legend:
Hepatitis C virus [1] = assay: Antiviral activity against HCV genotype 1a H77 infected in human HuH7 replicon cells assessed as inhibition of viral replication after 3 days by luciferase reporter gene assay; format: functional, organism-based, Hepacivirus hominis; conditions: subtype 1a H77, Huh-7, 72 h
Method in brief: (§1)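 Stable subgenomic replicon cell lines (genotype 1a-H77 or 1b-Con1) carrying a luciferase reporter; compounds added in DMEM with 5% FBS, cells incubated 3 days with or without compound, then lysed and luciferase activity read; EC50 from nonlinear regression fit to 4-parameter logistic equation.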

Hepatitis C virus [2] = assay: Antiviral activity against HCV genotype 1b Con1 infected in human HuH7 replicon cells assessed as inhibition of viral replication after 3 days by luciferase reporter gene assay; format: functional, organism-based, Hepacivirus hominis; conditions: subtype 1b Con1, Huh-7, 72 h; method in brief: as §1
[3] = Prodrug conversion in Beagle dog liver assessed as nucleotide triphosphate level at 5 mg/kg, po administered as single dose measured after 4 hrs by LC-MS/MS analysis; format: ADME, organism-based, Canis lupus familiaris; conditions: in vivo
[4] = Prodrug conversion in Beagle dog liver assessed as nucleotide triphosphate level at 5 mg/kg, po co-dosed with 5 mg/kg sofosbuvir measured after 4 hrs by LC-MS/MS analysis; format: ADME, organism-based, Canis lupus familiaris; conditions: in vivo
Method in brief: (§2)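 Beagle dogs (3 per time point) given single oral prodrug 5 mg/kg in EtOH:PEG-400:Phosal 53 MCT (10:30:60, w/w), cassette-dosed with sofosbuvir 5 mg/kg as internal standard; liver biopsies at 4 or 24 h, flash frozen, triphosphate measured by LC-MS/MS.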

[5] = Prodrug conversion in Beagle dog liver assessed as nucleotide triphosphate level at 5 mg/kg, po administered as single dose measured after 24 hrs by LC-MS/MS analysis; format: ADME, organism-based, Canis lupus familiaris; conditions: in vivo
[6] = Prodrug conversion in Beagle dog liver assessed as nucleotide triphosphate level at 5 mg/kg, po co-dosed with 5 mg/kg sofosbuvir measured after 24 hrs by LC-MS/MS analysis; format: ADME, organism-based, Canis lupus familiaris; conditions: in vivo; method in brief: as §2
[7] = Prodrug conversion in human primary hepatocytes assessed as nucleotide triphosphate level at 100 uM incubated for 4 hrs followed by compound wash-out for 20 hrs and measured following 4 hrs incubation period by LC-MS/MS analysis; format: ADME, cell-based, Hepatocyte
Method in brief: (§3)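 Cryopreserved primary human hepatocytes plated ~55,000 viable cells/well on collagen, medium changed after 4–6 h to Williams E maintenance medium with Geltrex 0.35 mg/mL, overnight at 37 °C; prodrug 100 µM for 4 h, then washed; second plate held a further 20 h drug-free; cells washed with ice-cold HBSS, triphosphate measured by LC-MS/MS at 4 or 24 h.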

[8] = Prodrug conversion in human primary hepatocytes assessed as nucleotide triphosphate level at 100 uM incubated for 4 hrs and followed by compound washout for 20 hrs and measured following 24 hrs incubation period by LC-MS/MS analysis; format: ADME, cell-based, Hepatocyte; method in brief: as §3
Hepatitis C virus [9] = assay: Antiviral activity against HCV genotype 1b Con1 over expressing CES1 infected in human HuH7 replicon cells assessed as inhibition of viral replication after 3 days by luciferase reporter gene assay; format: functional, organism-based, Hepacivirus hominis; conditions: subtype 1b Con1, Huh-7, 72 h
[10] = Distribution coefficient, logD of compound by HT-LCMS analysis; format: physicochemical; conditions: octanol/water
[11] = Aqueous solubility of compound in pH 7.4 phosphate buffer; format: physicochemical
[12] = Prodrug conversion in Beagle dog liver assessed as nucleotide triphosphate level at 5 mg/kg, po qd for 4 days and measured at 24 hrs post-last dose by LC-MS/MS analysis; format: ADME, organism-based, Canis lupus familiaris; conditions: in vivo
[13] = Prodrug conversion in Beagle dog liver assessed as nucleotide triphosphate level at 5 mg/kg, po qd for 4 days co-dosed with 5 mg/kg sofosbuvir and measured at 24 hrs post-last dose by LC-MS/MS analysis; format: ADME, organism-based, Canis lupus familiaris; conditions: in vivo
Method in brief: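 Beagle dogs (3 per time point) dosed orally once daily for 4 days with prodrug (1 or 5 mg/kg) in EtOH:PEG-400:Phosal 53 MCT (10:30:60, w/w) together with sofosbuvir 5 mg/kg; liver biopsy 24 h after final dose, flash frozen, triphosphate by LC-MS/MS.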

[14] = Stability in dog plasma assessed as parent compound remaining after 4 hrs; format: ADME, cell-free, Canis lupus familiaris; conditions: read-out: Stability
Method in brief: (§4)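 Prodrug incubated 4 h at 37 °C in dog or human plasma; result given as percent parent remaining.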

[15] = Stability in human plasma assessed as parent compound remaining after 4 hrs; format: ADME, cell-free; conditions: read-out: Stability; method in brief: as §4
[16] = Unbound drug level in dog plasma; format: ADME, cell-free, Canis lupus familiaris
[17] = Unbound drug level in human plasma; format: ADME, cell-free
[18] = Intrinsic clearance in dog hepatocytes; format: ADME, cell-based, Canis lupus familiaris, Hepatocyte; conditions: read-out: CLH (converted)
[19] = Intrinsic clearance in human hepatocytes; format: ADME, cell-based, Hepatocyte; conditions: read-out: CLH (converted)
[20] = Cytotoxicity against human HuH7 cells assessed as reduction in cell viability; format: cell-based, Huh-7; conditions: read-out: TD50 (the source's name)
Hepatitis C virus [21] = assay: Antiviral activity against HCV genotype 1b Con1 expressing wild type NS5B infected in human HuH7 replicon cells assessed as inhibition of viral replication after 4 days by luciferase reporter gene based assay; format: functional, organism-based, Hepacivirus hominis; conditions: subtype 1b Con1, Huh-7, 96 h
Hepatitis C virus [22] = assay: Antiviral activity against HCV genotype 1b Con1 expressing NS5B S282T mutant infected in human HuH7 replicon cells assessed as inhibition of viral replication after 4 days by luciferase reporter gene based assay; format: functional, organism-based, Hepacivirus hominis; conditions: subtype 1b Con1, Huh-7, 96 h
Hepatitis C virus [23] = assay: Antiviral activity against HCV genotype 2a expressing wild type NS5B infected in human HuH7 replicon cells assessed as inhibition of viral replication after 4 days by luciferase reporter gene based assay; format: functional, organism-based, Hepacivirus hominis; conditions: subtype 2a, Huh-7, 96 h
Hepatitis C virus [24] = assay: Antiviral activity against HCV genotype 2a expressing NS5B S282T mutant infected in human HuH7 replicon cells assessed as inhibition of viral replication after 4 days by luciferase reporter gene based assay; format: functional, organism-based, Hepacivirus hominis; conditions: subtype 2a, Huh-7, 96 h
Hepatitis C virus [25] = assay: Antiviral activity against HCV genotype 3a expressing wild type NS5B infected in human HuH7 replicon cells assessed as inhibition of viral replication after 4 days by luciferase reporter gene based assay; format: functional, organism-based, Hepacivirus hominis; conditions: subtype 3a, Huh-7, 96 h
Hepatitis C virus [26] = assay: Antiviral activity against HCV genotype 3a expressing NS5B S282T mutant infected in human HuH7 replicon cells assessed as inhibition of viral replication after 4 days by luciferase reporter gene based assay; format: functional, organism-based, Hepacivirus hominis; conditions: subtype 3a, Huh-7, 96 h
Hepatitis C virus [27] = assay: Antiviral activity against HCV genotype 4a expressing wild type NS5B infected in human HuH7 replicon cells assessed as inhibition of viral replication after 4 days by luciferase reporter gene based assay; format: functional, organism-based, Hepacivirus hominis; conditions: subtype 4a, Huh-7, 96 h
Hepatitis C virus [28] = assay: Antiviral activity against HCV genotype 6a expressing wild type NS5B infected in human HuH7 replicon cells assessed as inhibition of viral replication after 4 days by luciferase reporter gene based assay; format: functional, organism-based, Hepacivirus hominis; conditions: subtype 6a, Huh-7, 96 h
Hepatitis C virus [29] = assay: Potency index, ratio of sofosbuvir EC50 to compound EC50 for HCV genotype 1a H77 infected in human HuH7 replicon cells assessed as inhibition of viral replication after 3 days by luciferase reporter gene assay; format: functional, Hepacivirus hominis, subtype 1a H77, Huh-7
Method in brief: (§5)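 Stable subgenomic luciferase-reporter replicon Huh-7 lines, genotype 1a-H77 or 1b-Con1. Test compound and sofosbuvir comparator each run in DMEM with 5% FBS for 3 days. Cells lysed and luciferase activity read. EC50 obtained by nonlinear regression to a 4-parameter logistic equation. Index is sofosbuvir EC50 divided by compound EC50, both from this assay.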

Hepatitis C virus [30] = assay: Potency index, ratio of sofosbuvir EC50 to compound EC50 for HCV genotype 1b Con1 infected in human HuH7 replicon cells assessed as inhibition of viral replication after 3 days by luciferase reporter gene assay; format: functional, Hepacivirus hominis, subtype 1b Con1, Huh-7; method in brief: as §5

SMILES	EC50 (Hepatitis C virus [1]) [nM]	EC50 (Hepatitis C virus [2]) [nM]	Drug metabolism [3] [µM]	Drug metabolism [4] [µM]	Drug metabolism [5] [µM]	Drug metabolism [6] [µM]	Drug metabolism [7] [µM]	Drug metabolism [8] [µM]	EC50 (Hepatitis C virus [9]) [nM]	logD [10]	solubility [11] [µM]	remaining at 4 h [14] [%]	remaining at 4 h [15] [%]	fraction unbound [16]	CC50 [20] [nM]	other results
CC(C)OC(=O)[C@H](C)N[P@@](=O)(OC[C@H]1O[C@@H](n2ccc(=O)[nH]c2=O)[C@](Cl)(Br)[C@@H]1O)Oc1ccccc1	412	515	0.143	1.76	0.036	1.26	102	24	218	3.21	> 200					
CCOC(=O)C(C)(C)N[P@@](=O)(OC[C@H]1O[C@@H](n2ccc(=O)[nH]c2=O)[C@](Cl)(Br)[C@@H]1O)Oc1ccccc1	2720	2560	7.21	5.35	2.64	4.03				3.07	> 200	100	92	0.187		Drug metabolism [12]: 1.43 µM; Drug metabolism [13]: 6.05 µM; fraction unbound [17]: 0.31; CLint scaled [18]: 98.3 mL/min/kg; CLint scaled [19]: 155 mL/min/kg
CC(C)OC(=O)[C@H](C)N[P@](=O)(OC[C@H]1O[C@@H](n2ccc(=O)[nH]c2=O)C(F)(F)[C@@H]1O)Oc1ccccc1	226	286													384	
CC(C)OC(=O)[C@H](C)N[P@](=O)(OC[C@H]1O[C@@H](n2ccc(=O)[nH]c2=O)[C@](F)(Br)[C@@H]1O)Oc1ccccc1	3030	2500													26500	
CC(C)OC(=O)[C@H](C)N[P@](=O)(OC[C@H]1O[C@@H](n2ccc(=O)[nH]c2=O)[C@@](Cl)(Br)[C@@H]1O)Oc1ccccc1	200	258													> 100000	
CC(C)OC(=O)[C@H](C)N[P@](=O)(OC[C@H]1O[C@@H](n2ccc(=O)[nH]c2=O)[C@@](F)(Br)[C@@H]1O)Oc1ccccc1	56	87 to 95	11.5	7.39	6.61	8.87	192	91	56	3.07	> 200	86	100	0.367	> 100000	EC50 (Hepatitis C virus [21]): 15.2 nM; EC50 (Hepatitis C virus [22]): 134 nM; EC50 (Hepatitis C virus [23]): 189 nM; EC50 (Hepatitis C virus [24]): 308 nM; EC50 (Hepatitis C virus [25]): 12.7 nM; EC50 (Hepatitis C virus [26]): 75.3 nM; EC50 (Hepatitis C virus [27]): 25.7 nM; EC50 (Hepatitis C virus [28]): 14.5 nM; fraction unbound [17]: 0.43; CLint scaled [19]: 257 mL/min/kg; Ratio EC50 (Hepatitis C virus [29]): 2 - 3; Ratio EC50 (Hepatitis C virus [30]): 2 - 3
CC(C)OC(=O)[C@H](C)N[P@](=O)(OC[C@H]1O[C@@H](n2ccc(=O)[nH]c2=O)C(C)(C)C1O)Oc1ccccc1 (single isomer, unassigned)	5630	4750													31600	
CC(C)OC(=O)[C@H](C)N[P@](=O)(OC[C@H]1O[C@@H](n2ccc(=O)[nH]c2=O)[C@](C)(F)[C@@H]1O)Oc1ccccc1 [SOFOSBUVIR]	155 to 168	188 to 230					97	122	53		> 200	93	96	0.323	> 100000	EC50 (Hepatitis C virus [21]): 62 nM; EC50 (Hepatitis C virus [22]): 638 nM; EC50 (Hepatitis C virus [23]): 681 nM; EC50 (Hepatitis C virus [24]): 1000 nM; EC50 (Hepatitis C virus [25]): 75.1 nM; EC50 (Hepatitis C virus [26]): 330 nM; EC50 (Hepatitis C virus [27]): 78.5 nM; EC50 (Hepatitis C virus [28]): 86.7 nM; Fu [17]: 0.563; CLint scaled [18]: 40 mL/min/kg
